Source: PubChem
The entries come from a sample that favours hits as a whole.
GSH fluor = compound fluoresces at 488/530 nm on GSH beads | hit rate 0.25% among 190,000 | GSH beads flow cytometry, compound fluorescence 488/530 nm; stronger effect = higher value | fluorescence (KMESF) at 10 µM; in the data active = fluorescence above about 89;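 note: glutathione beads carrying GST-tagged Bcl family fusion proteins plus one bare bead set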
Avidin fluor = avidin bead compound fluorescence profile; Avidin beads, compound fluorescence 488/530 nm, flow cytometry; stronger effect = higher value; hit rate 0.38% among 220,000; AID 1775; fluorescence (KMESF) at 10 µM; in the data active = fluorescence above about 47
L major viab = inhibitors of Leishmania major promastigote growth; Leishmania major promastigotes, resazurin fluorescence viability; inhibition, % at 10 µM; hit rate 9% among 200,000; AID 1063;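 note: promastigotes grown with compound for 44 hours at 28 °C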
PKD1 inh = inhibitors of human PKD1 kinase; Q15139; PKD1 kinase fluorescence polarization assay; inhibition, % (test concentration not listed); hit rate 0.056% among 200,000
ABCB1 inh = blocks JC-1 efflux by human ABCB1 transporter | hit rate 0.067% among 190,000 | inhibition, % at 6.6 µM | CCRF-Adr cells, flow cytometry | P08183; in the data active = inhibition above about 40%;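 note: higher value means more JC-1 retained so stronger ABCB1 efflux block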
Target sequence (P08183 whole entry, looked up): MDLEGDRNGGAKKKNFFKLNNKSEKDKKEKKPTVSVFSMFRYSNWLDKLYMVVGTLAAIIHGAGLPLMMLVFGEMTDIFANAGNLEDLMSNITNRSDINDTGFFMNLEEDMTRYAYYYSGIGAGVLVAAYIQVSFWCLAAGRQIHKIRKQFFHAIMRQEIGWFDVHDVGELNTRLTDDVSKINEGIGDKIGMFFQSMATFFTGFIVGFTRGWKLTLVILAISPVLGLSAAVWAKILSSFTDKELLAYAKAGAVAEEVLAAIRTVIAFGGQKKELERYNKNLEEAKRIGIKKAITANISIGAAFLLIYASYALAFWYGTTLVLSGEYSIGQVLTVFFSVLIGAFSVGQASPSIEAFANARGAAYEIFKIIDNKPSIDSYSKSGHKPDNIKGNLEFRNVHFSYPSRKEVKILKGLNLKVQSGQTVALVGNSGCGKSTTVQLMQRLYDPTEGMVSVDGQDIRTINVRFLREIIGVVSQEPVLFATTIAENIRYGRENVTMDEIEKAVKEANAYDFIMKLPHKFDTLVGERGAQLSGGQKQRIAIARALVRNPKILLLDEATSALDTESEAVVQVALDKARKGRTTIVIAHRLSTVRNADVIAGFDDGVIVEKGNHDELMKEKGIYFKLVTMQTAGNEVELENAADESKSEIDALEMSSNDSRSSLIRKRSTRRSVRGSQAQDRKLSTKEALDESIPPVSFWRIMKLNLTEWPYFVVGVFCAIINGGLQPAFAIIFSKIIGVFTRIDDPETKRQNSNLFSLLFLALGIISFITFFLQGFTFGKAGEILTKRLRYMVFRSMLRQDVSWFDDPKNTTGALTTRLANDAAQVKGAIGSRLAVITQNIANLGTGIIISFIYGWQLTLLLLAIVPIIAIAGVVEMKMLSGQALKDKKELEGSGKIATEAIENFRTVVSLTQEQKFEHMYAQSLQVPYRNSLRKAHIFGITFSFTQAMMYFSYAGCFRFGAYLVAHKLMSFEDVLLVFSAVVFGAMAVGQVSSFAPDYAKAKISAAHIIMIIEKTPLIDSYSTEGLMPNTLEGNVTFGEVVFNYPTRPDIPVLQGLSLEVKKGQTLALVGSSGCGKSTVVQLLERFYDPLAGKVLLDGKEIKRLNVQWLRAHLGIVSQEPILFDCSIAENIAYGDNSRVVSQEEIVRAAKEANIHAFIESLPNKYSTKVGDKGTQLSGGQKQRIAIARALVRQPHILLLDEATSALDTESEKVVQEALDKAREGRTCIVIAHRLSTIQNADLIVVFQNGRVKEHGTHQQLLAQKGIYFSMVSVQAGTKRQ
ABCG2 block = human ABCG2 inhibition, ABCB1 as counter-screen; Q9UNQ0; IgMXP3 cells, JC-1 efflux, flow cytometry; inhibition, % at 6.6 µM; hit rate 0.1% among 190,000;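 active = inhibition above 80%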
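Times: 10 min at 25 °C | Test system: Two drug-resistant human cell lines, ABCG2 and ABCB1 | Quantity: 3 million cells/mL final, two lines in 1:1 ratio | Signal: Flow cytometry, 530 nm JC-1 signal | Dosing: Compound at 6.6 µM | Controls: Nicardipine and DMSO wells | Reagent: JC-1 as fluorescent efflux pump substrate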
Lmaj promast 1uM = blocks Leishmania major promastigote growth at 1 uM, repeat screen; shares compounds with L major viab; AID 1258; inhibition, % at 1 µM; L. major promastigote growth, resazurin fluorescence, 48 h; hit rate 13% among 1,100;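 active = inhibition above about 50% in both repeat tests, limit read from the data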
Hits are given with their value; – = inactive; · = no result shown. Cut-off read from the data, not from the text of the source, unless noted: active = inhibition above about 50%; inactive = the rest.

SMILES	GSH fluor	Avidin fluor	L major viab	PKD1 inh	ABCB1 inh	ABCG2 block	Lmaj promast 1uM
C[C@H]1CC[C@H]2C(=O)N3[C@H](c4cccc(N5CCCC5=O)c4)[C@@H](C)CC[C@H]3C(=O)N2[C@@H]1c1cccc(N2CCCC2=O)c1	–	–	82	–	–	–	–
Cc1cc(C(F)(F)F)nn1CC(=O)Nc1ccc(Br)c2cccnc12	–	–	96	–	–	–	–
O=C(c1cc2ccccc2o1)N1CCN(S(=O)(=O)c2cccs2)CC1	–	–	72	–	–	–	–
Clc1ccc(CSc2nnnn2-c2ccc3c(c2)OCO3)c(Cl)c1	–	–	–	–	–	–	·
COc1ccc(S(=O)(=O)Nc2ccc(O)c3ccccc23)cc1	–	–	100	–	–	–	97
Cc1ccc2cccc(Oc3ncnc4sc(C)c(C)c34)c2n1	–	–	90	–	–	–	–
COc1ccc(-n2c(C)cc(C(=O)CSc3nn4c(=O)c(C(C)(C)C)nnc4s3)c2C)cc1	–	57	64	–	–	–	–
O=c1c2ccccc2nc2c3ccccc3c(NCCN3CCOCC3)nn12	–	–	100.2	–	–	–	–
COc1cccc(N(CC(=O)N2CCN(c3ccccc3OC)CC2)S(C)(=O)=O)c1	–	–	–	–	–	–	·
On1onc2c3cc(-c4ccccc4)nc3ccc21	–	–	100.4	–	–	–	–
Cc1ccc(CN=C2Nc3ccccc3CS2)cc1	–	–	86	–	–	–	–
C=CCOc1nc(N2CCCC2)nc(N2CCCC2)n1	–	–	96.3	–	–	–	–
CCSC1=NCCN1C(=O)C(C)(C)Oc1ccc(Cl)cc1	–	–	65	–	–	–	–
COc1ccc(CNC(=O)c2sc3nc4c(c(C(F)(F)F)c3c2N)CCC4)cc1	–	–	–	–	–	–	·
O=C1C2CC=C(Cl)CC2C(=O)N1CCc1c[nH]c2ccccc12 (stereo not given)	–	–	–	–	–	–	·
CC(C)(C)C(=O)COC(=O)c1cc(-c2cccnc2)nc2ccccc12	–	–	–	–	–	–	·
CC1=CC(C)C2(COC(c3ccc[n+](C)c3)OC2)C(C)C1 (stereo not given)	–	–	99.8	–	–	–	–
Cc1ccc(C2CN=NC23CCc2ccccc2C3=O)cc1 (stereo not given)	–	–	–	–	–	–	·
N=C(N)CCCOc1ccccc1-c1ccccc1	–	–	53	–	–	–	–
O=C(COC(=O)c1c2c(nc3ccccc13)CCCC2)c1cccs1	–	–	–	–	–	–	·
CC12CCC(C(=O)N(CCCN3CCN(Cc4ccccc4)CC3)C1=O)C2(C)C (stereo not given)	–	–	94.6	–	–	–	67.7
COc1cccc(-n2c(SCC(=O)Nc3nc4ccccc4s3)nc3ccccc3c2=O)c1	·	–	·	·	·	·	·
CN1C(=O)C(c2nnc(Nc3cccc4ccccc34)s2)C2CC1(C)Oc1ccccc12 (stereo not given)	–	–	72	–	–	–	–
CCOC(=O)c1ccc(N=c2sc(C(=O)OC)cc(=O)n2Cc2ccco2)cc1	–	–	100	–	–	–	–
c1ccc(C(Cc2nc(-c3ccncc3)no2)c2ccccc2)cc1	–	–	70	–	–	–	–
SMILES	GSH fluor	Avidin fluor	L major viab	PKD1 inh	ABCB1 inh	ABCG2 block	Lmaj promast 1uM
CCC(CC)C(=O)OCC(=O)Nc1cccc(S(=O)(=O)N(C)c2ccccc2)c1	–	–	–	–	–	–	·
CC(C)(CO)NCc1cccc(OCc2ccc(Cl)cc2)c1	–	–	–	–	–	–	·
Cc1cc(C)c(C(=O)c2ccc(C(=O)N(C(C)C)C(C)C)cc2)c(C)c1	–	–	86	–	–	–	–
COc1ccc(-c2cc3nc(-c4ccccc4)cc(N4CCC5(CC4)OCCO5)n3n2)cc1	–	–	80	–	–	–	–
CCOC(=O)c1nnn(-c2nonc2-n2cccc2)c1CCl	–	–	99.8	–	–	–	57.4
O=C(O)c1ccc2c3c(ncnc13)-c1ccccc1C2=O	–	–	98	–	–	–	–
Cc1ccc(NC(=O)C2=C(c3ccccc3)S(=O)(=O)CCS2(=O)=O)cc1	–	–	–	–	–	–	·
COC(=O)c1cc2ccsc2n1Cc1nc(-c2ccc(OC)cc2)oc1C	–	–	100	–	–	–	93
COC(=O)c1ccc(C(C(=O)NC2CCCCC2)N(C(=O)Cc2cccs2)C2CC2)cc1 (stereo not given)	–	–	–	–	–	–	·
CC(C)OCCCNC(=O)CNC(=O)c1ccc(Cl)c(Cl)c1	–	–	–	–	–	–	·
O=C1CSC(c2cn(-c3ccccc3)nc2-c2cc3ccccc3oc2=O)N1Cc1ccccc1 (stereo not given)	–	–	61	–	–	–	–
CCCNC(=O)OCCC12CC3CC(CC(C3)C1)C2	–	–	97	–	–	–	–
O=C(NCCc1ccccc1)c1ccc(Cl)nc1	–	–	–	–	–	–	·
COc1ccc(CC(=O)NCc2csc(-c3cccs3)n2)cc1OC	·	–	·	·	·	·	·
CCNC(=O)CSc1nnc(-c2ccc(OC)cc2)n1CC(C)C	–	–	–	–	–	–	·
NC(=S)Nn1c(CCC(=O)O)ccc1-c1ccccc1	–	–	66	–	–	–	–
CCOC(=O)C1=C(C)Nc2ccccc2N=C1NC(=O)Cc1ccc(OC)cc1	–	–	–	–	–	–	·
CCCOC(=O)C[N+](C)(C)CCOC1CC2CCC1(C)C2(C)C (stereo not given)	·	–	·	·	·	·	·
CCOC(=O)c1c(-c2ccc(F)cc2)csc1NC(=O)CCN1CCOCC1	–	–	93	–	–	–	77
CCCCS(=O)(=O)NC1=NCN(C2CCN(Cc3ccccc3)CC2)CN1	·	·	–	–	·	·	·
CCCCCCCCCCCCCCCCn1cc[n+](C)c1	–	–	100.5	–	–	–	98.6
CC(C)c1ccc(/C=N/Nc2ccc(C(=O)O)cc2)cc1	–	–	57	–	–	–	–
COc1ccc(/C=C/C(=O)C2(O)CCCCC2)cc1OC	–	–	–	–	–	–	·
CC1=CCC(/C=N\Nc2nnc3c(n2)[nH]c2ccccc23)CC1 (stereo not given)	–	–	52	–	–	–	–
COc1ccc(N2CCN(C(=O)CCNC(=O)c3ccccc3)CC2)cc1	–	–	–	–	–	–	·
Cc1ccc(NC(=O)CCC(=O)c2cccs2)c(O)c1	·	–	·	·	·	·	·
COCCSc1ccccc1C(=O)NCc1cccnc1	–	–	–	–	–	–	·
CCC(/C=C1\Sc2ccc(OC)cc2N1CCO)=C\c1sc2ccc(OC)cc2[n+]1CCO	–	–	100	–	–	–	100
